Experimental data reported in ChEMBL document CHEMBL5724801, “EUbOPEN Chemogenomics Library - Multiplex” (2024).
“And” between values parts separate entries of the source, which are not always exact repeats. Identical values can stand only once.

Tested on: U2OS
Assay: Multiplex assay against U2OS
Type: toxicity, cell-based
Settings: human
Procedure, shortened: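 Four dyes were applied at seeding to live cells: Hoechst33342, BioTracker Green Microtubule Cytoskeleton Dye, MitoTracker Red and Annexin V Alexa Fluor 680. Imaging after compound addition used a CQ1 microscope at 37°C and 5% CO2. CellPathfinder machine-learning gating then sorted cells into Hoechst high-intensity objects or normal cells, normal cells into healthy, pyknosed or fragmented nuclei, and pyknosed cells into mitotic or apoptotic, with tubulin, mitochondrial-mass and membrane-permeability phenotypes given as per cents of healthy-nucleus cells.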

[1] = 12 h, 1 µM, compound concentration 1 uM
[2] = 12 h, 10 µM, compound concentration 10 uM
[3] = 24 h, 1 µM, compound concentration 1 uM
[4] = 24 h, 10 µM, compound concentration 10 uM
[5] = 48 h, 1 µM, compound concentration 1 uM
[6] = 48 h, 10 µM, compound concentration 10 uM

CC(C)CC(=O)Nc1cncc(-c2ccc3[nH]nc(-c4nc5c(-c6cccc(F)c6)cncc5[nH]4)c3c2)c1 [LORECIVIVINT]
Population Apoptotic (%) [1]: 45.16% and 22.22%
Population Fragmented Nuclei (%) [1]: 2.6% and 2.94%
Population Healthy Nuclei (%) [1]: 88.44% and 83.82%
Population Hoechst High Intensity Objects (%) [1]: 0%
Population Membrane Permeable-Phenotype (%) [1]: 5.23% and 5.26%
Population Mitotic Cells (%) [1]: 54.84% and 77.78%
Population Normal (%) [1]: 100%
Population Pyknosed Nuclei (%) [1]: 8.96% and 13.24%
Population Tubulin-Different-Phenotype (%) [1]: 7.84% and 9.65%
Total Cell Count [1]: 346 and 136
Population Apoptotic (%) [2]: 60.48% and 43.06%
Population Fragmented Nuclei (%) [2]: 3.46% and 6.63%
Population Healthy Nuclei (%) [2]: 55.31% and 53.59%
Population Hoechst High Intensity Objects (%) [2]: 0%
Population Membrane Permeable-Phenotype (%) [2]: 4.46% and 6.19%
Population Mitochondria Different-Phenotype (%) [2]: 0% and 2.06%
Population Mitotic Cells (%) [2]: 39.52% and 56.94%
Population Normal (%) [2]: 100%
Population Pyknosed Nuclei (%) [2]: 41.23% and 39.78%
Population Tubulin-Different-Phenotype (%) [2]: 8.04% and 1.03%
Total Cell Count [2]: 405 and 181
Population Apoptotic (%) [3]: 65.71% and 37.04%
Population Fragmented Nuclei (%) [3]: 3.06% and 4.14%
Population Healthy Nuclei (%) [3]: 87.22% and 77.24%
Population Hoechst High Intensity Objects (%) [3]: 0.28% and 0%
Population Membrane Permeable-Phenotype (%) [3]: 2.87% and 3.57%
Population Mitotic Cells (%) [3]: 34.29% and 62.96%
Population Normal (%) [3]: 99.72% and 100%
Population Pyknosed Nuclei (%) [3]: 9.72% and 18.62%
Population Tubulin-Different-Phenotype (%) [3]: 5.73% and 4.46%
Total Cell Count [3]: 361 and 145
Population Apoptotic (%) [4]: 54.77% and 33.33%
Population Fragmented Nuclei (%) [4]: 3.76% and 6.3%
Population Healthy Nuclei (%) [4]: 39.53% and 38.24%
Population Hoechst High Intensity Objects (%) [4]: 0%
Population Membrane Permeable-Phenotype (%) [4]: 4.17% and 5.49%
Population Mitochondria Different-Phenotype (%) [4]: 0.6% and 2.2%
Population Mitotic Cells (%) [4]: 45.23% and 66.67%
Population Normal (%) [4]: 100%
Population Pyknosed Nuclei (%) [4]: 56.71% and 55.46%
Population Tubulin-Different-Phenotype (%) [4]: 10.12% and 3.3%
Total Cell Count [4]: 425 and 238
Population Apoptotic (%) [5]: 60.87% and 57%
Population Fragmented Nuclei (%) [5]: 5.63% and 2.11%
Population Healthy Nuclei (%) [5]: 42.54% and 27.46%
Population Hoechst High Intensity Objects (%) [5]: 0%
Population Membrane Permeable-Phenotype (%) [5]: 3.31% and 7.69%
Population Mitochondria Different-Phenotype (%) [5]: 0% and 12.82%
Population Mitotic Cells (%) [5]: 39.13% and 43%
Population Normal (%) [5]: 100%
Population Pyknosed Nuclei (%) [5]: 51.83% and 70.42%
Population Tubulin-Different-Phenotype (%) [5]: 7.95% and 10.26%
Total Cell Count [5]: 355 and 142
Population Apoptotic (%) [6]: 66.91% and 37.27%
Population Fragmented Nuclei (%) [6]: 5.11% and 2.77%
Population Healthy Nuclei (%) [6]: 33.11% and 33.6%
Population Hoechst High Intensity Objects (%) [6]: 0%
Population Membrane Permeable-Phenotype (%) [6]: 5.37% and 9.41%
Population Mitochondria Different-Phenotype (%) [6]: 1.34% and 1.18%
Population Mitotic Cells (%) [6]: 33.09% and 62.73%
Population Normal (%) [6]: 100%
Population Pyknosed Nuclei (%) [6]: 61.78% and 63.64%
Total Cell Count [6]: 450 and 253

CCNC1(C(N)=O)CCN(c2ncnc3c2nc(-c2ccccc2Cl)n3-c2ccc(Cl)cc2)CC1 [OTENABANT]
Population Apoptotic (%) [1]: 77% and 85%
Population Fragmented Nuclei (%) [1]: 30% and 17%
Population Healthy Nuclei (%) [1]: 60% and 74%
Population Hoechst High Intensity Objects (%) [1]: 3% and 2%
Population Membrane Permeable-Phenotype (%) [1]: 13% and 11%
Population Mitotic Cells (%) [1]: 22% and 14%
Population Normal (%) [1]: 96% and 97%
Population Pyknosed Nuclei (%) [1]: 9% and 7%
Population Tubulin-Different-Phenotype (%) [1]: 4% and 10%
Total Cell Count [1]: 254 and 93
Population Apoptotic (%) [2]: 58% and 70%
Population Fragmented Nuclei (%) [2]: 31% and 21%
Population Healthy Nuclei (%) [2]: 48% and 60%
Population Hoechst High Intensity Objects (%) [2]: 6% and 0%
Population Membrane Permeable-Phenotype (%) [2]: 81% and 65%
Population Mitochondria Different-Phenotype (%) [2]: 63% and 73%
Population Mitotic Cells (%) [2]: 41% and 30%
Population Normal (%) [2]: 93% and 99%
Population Pyknosed Nuclei (%) [2]: 19% and 18%
Population Tubulin-Different-Phenotype (%) [2]: 89% and 76%
Total Cell Count [2]: 211 and 112
Population Apoptotic (%) [3]: 79% and 80%
Population Fragmented Nuclei (%) [3]: 26% and 24%
Population Healthy Nuclei (%) [3]: 61% and 62%
Population Hoechst High Intensity Objects (%) [3]: 3% and 4%
Population Membrane Permeable-Phenotype (%) [3]: 11% and 15%
Population Mitochondria Different-Phenotype (%) [3]: 5% and 15%
Population Mitotic Cells (%) [3]: 20%
Population Normal (%) [3]: 96% and 95%
Population Pyknosed Nuclei (%) [3]: 11% and 13%
Population Tubulin-Different-Phenotype (%) [3]: 7% and 5%
Total Cell Count [3]: 308 and 120
Population Apoptotic (%) [4]: 69% and 80%
Population Fragmented Nuclei (%) [4]: 29% and 28%
Population Healthy Nuclei (%) [4]: 49% and 53%
Population Hoechst High Intensity Objects (%) [4]: 3%
Population Membrane Permeable-Phenotype (%) [4]: 55% and 47%
Population Mitochondria Different-Phenotype (%) [4]: 75% and 72%
Population Mitotic Cells (%) [4]: 30% and 20%
Population Normal (%) [4]: 96%
Population Pyknosed Nuclei (%) [4]: 20% and 18%
Population Tubulin-Different-Phenotype (%) [4]: 78% and 62%
Total Cell Count [4]: 218 and 137
Population Apoptotic (%) [5]: 86% and 52%
Population Fragmented Nuclei (%) [5]: 24% and 16%
Population Healthy Nuclei (%) [5]: 64% and 69%
Population Hoechst High Intensity Objects (%) [5]: 1% and 4%
Population Membrane Permeable-Phenotype (%) [5]: 7% and 13%
Population Mitochondria Different-Phenotype (%) [5]: 4% and 10%
Population Normal (%) [5]: 98% and 95%
Population Pyknosed Nuclei (%) [5]: 10% and 14%
Population Tubulin-Different-Phenotype (%) [5]: 3% and 9%
Population Apoptotic (%) [6]: 86% and 80%
Population Fragmented Nuclei (%) [6]: 32% and 29%
Population Healthy Nuclei (%) [6]: 43% and 45%
Population Hoechst High Intensity Objects (%) [6]: 7% and 10%
Population Membrane Permeable-Phenotype (%) [6]: 49% and 43%
Population Mitochondria Different-Phenotype (%) [6]: 55% and 66%
Population Mitotic Cells (%) [6]: 13% and 20%
Population Normal (%) [6]: 92% and 89%
Population Pyknosed Nuclei (%) [6]: 23% and 24%
Population Tubulin-Different-Phenotype (%) [6]: 51% and 49%
Total Cell Count [6]: 269 and 138
